Measured values of several laboratories.
Each line is one published result; the experiments were not run side by side.

C=C(F)C(=O)N1CCN(c2nc(OC[C@@H]3CCCN3C)nc3c2CCN(c2cccc4cccc(Cl)c24)C3)C[C@@H]1CC#N  GI50 (NCI-H1437; cell growth or viability, resazurin; 72 h): 3.68 µM
c1ccc2c(-c3nc4ccccc4[nH]3)c3ccccc3cc2c1  IC50 (human Rhabdomyosarcoma cell; cell growth or viability, MTT; 48 h): 7.66 µM
C[C@@H](Oc1cc(-c2cnn(C3CCNCC3)c2)cnc1N)c1c(Cl)ccc(F)c1Cl  inhibition (NCI-H3122; cell growth or viability, MTT; 0.2 µg/mL, 72 h): 52.9%
N[C@@H]1CCCN(c2c(/C=C3\SC(=O)NC3=O)cccc2-c2ccccc2)C1  GI50 (U-266; cell growth or viability, thymidine uptake): 4.27 µM
O=C(/C=C(O)/C=C/c1ccc[nH]1)/C=C/c1c[nH]c2ccccc12  IC50 (CHO-K1; cell growth or viability, MTT; 72 h): 11 µM
COc1ccc(-c2ccc(/C(C)=N/O)c(O)c2Cl)cc1  viability (NCI-H1299; cell growth or viability, MTT; 30 µM, 48 h): 73%
C=CCn1c(-c2ccc([N+](=O)[O-])cc2)nc2ccccc21  IC50 (human Rhabdomyosarcoma cell; cell growth or viability, MTT): 32.6 µM
O=C(Cn1ccnc1[N+](=O)[O-])NCc1ccccc1  CC50 (Vero; cell growth or viability; 72 h): > 10 µM
CC(=O)Oc1ccc(/C=N/NC(=O)c2ccc(Nc3cc(C)nc4c(O)cccc34)cc2)cc1  inhibition (SMMC-7721; cell growth or viability, MTT; 20 µM): 14.1%
COC(=O)c1ccc2c(c1)NC(=O)/C2=C(\Nc1ccc(N(C)C(=O)CN2CCN(C)CC2)cc1)c1ccccc1  inhibition (L929; cell growth or viability, MTT; 10 µM, 24 h): < 50%
C/C(=N\O)c1ccc(-c2ccc(C#N)cc2)c(Cl)c1O  viability (NCI-H1299; cell growth or viability, MTT; 30 µM, 48 h): 75%
COc1cc(/C=C/C(=O)/C=C(O)/C=C/c2ccnc3ccccc23)ccc1O  IC50 (CHO-K1; cell growth or viability, SRB; 72 h): 19.3 µM
Cc1cc(Nc2ccc(C(=O)N/N=C/c3ccc(C)s3)cc2)c2cccc(O)c2n1  inhibition (SMMC-7721; cell growth or viability, MTT; 20 µM): 25.1%
COc1cc(/C=C/c2cc(/C=C/c3ccncc3)[nH]n2)ccc1O  IC50 (CHO-K1; cell growth or viability, MTT; 72 h): 32.2 µM
Oc1ccccc1-c1nc2ccccc2[nH]1  IC50 (human Rhabdomyosarcoma cell; cell growth or viability, MTT; 48 h): 15.4 µM
Cc1ccc(NC(=O)NCc2ccc3c(c2)CN(C2CCC(=O)NC2=O)C3=O)cc1Cl (stereo not shown)  EC50 (MHHCALL4; cell growth or viability, ATP luminescence): 1.9 pM
Cc1ccc2nc(-c3ccccc3Cl)[nH]c2c1  IC50 (human Rhabdomyosarcoma cell; cell growth or viability, MTT; 48 h): 46.5 µM
Cc1cc(Nc2ccc(C(=O)N/N=C/c3ccc(N(C)C)cc3)cc2)c2cccc(O)c2n1  inhibition (SMMC-7721; cell growth or viability, MTT; 20 µM): 33.6%
Fc1cccc(Cl)c1-c1nc2ccccc2[nH]1  IC50 (human Rhabdomyosarcoma cell; cell growth or viability, MTT; 48 h): > 100 µM
CC(=O)c1cccc(N=Nc2c(C(=O)O)cc(O)c(O)c2O)c1  inhibition (RAW264.7; TNF-α release, inhibitor, ELISA; 10 µM, LPS-stimulated): 48%
Cc1cc(Nc2ncc(Cl)c(Nc3ccccc3S(=O)(=O)C(C)C)n2)c(OC(C)C)cc1C1CCNCC1  inhibition (NCI-H3122; cell growth or viability, MTT; 0.0032 µg/mL, 72 h): 10.3%
CSc1ccc(-c2nc3ccccc3[nH]2)cc1  IC50 (human Rhabdomyosarcoma cell; cell growth or viability, MTT; 48 h): 21.6 µM
